Experimental data reported in ChEMBL document CHEMBL3585281, “Antibacterial Labdane Diterpenoids from Vitex vestita” (2015).

Assays:
Format in all cases: functional
MRC5 [1] = assay: Cytotoxicity against human MRC5 cells assessed as growth inhibition at 10^-5 M after 72 hrs by MTS assay relative to control; details: MRC5, 72 h, read-out: GI
In short: (§1)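 Cells from ATCC; HCT-116 grown in RPMI 1640 and MRC5 in DMEM, each with 10% FCS and 1% glutamine, 37 °C, 5% CO2. Seeded at 2.5 × 10^3 cells/well, cultured 24 h, then exposed to compounds at 1 and 10 μM final for 72 h. MTS read-out, absorbance 490 nm; percent index from treated/control OD490 × 100, three experiments.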

HCT-116 [2] = assay: Cytotoxicity against human HCT116 cells assessed as growth inhibition at 10^-6 M after 72 hrs by MTS assay relative to control; details: HCT-116, 72 h, read-out: GI; in short: as §1
HCT-116 [3] = assay: Cytotoxicity against human HCT116 cells assessed as growth inhibition at 10^-5 M after 72 hrs by MTS assay relative to control; details: HCT-116, 72 h, read-out: GI; in short: as §1
MRC5 [4] = assay: Cytotoxicity against human MRC5 cells assessed as growth inhibition at 10^-6 M after 72 hrs by MTS assay relative to control; details: MRC5, 72 h, read-out: GI; in short: as §1
Corynebacterium striatum = assay: Antibacterial activity against Corynebacterium striatum N840 after 18 hrs by agar dilution method
In short: (§2)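 Agar-dilution MIC against Gram-positive strains. Compounds in DMSO, geometric dilutions giving final 100−0.75 mg/L in Mueller Hinton agar. Strains grown 18 h at 37 °C in trypticase soy broth, diluted in sterile water, spotted by Steers inoculator (about 1000 UFC/spot). Plates incubated 18 h at 37 °C; DMSO blank; ofloxacin positive control. MIC = lowest concentration with no visible growth.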

[5] = system: Staphylococcus haemolyticus; assay: Antibacterial activity against Staphylococcus haemolyticus CIP 8156 after 18 hrs by agar dilution method; in short: as §2
Bacillus cereus [6] = assay: Antibacterial activity against Bacillus cereus N190 after 18 hrs by agar dilution method; in short: as §2
Bacillus spizizenii = assay: Antibacterial activity against Bacillus subtilis ATCC 6633 after 18 hrs by agar dilution method; in short: as §2
Staphylococcus aureus [7] = assay: Antibacterial activity against Staphylococcus aureus CRBIP 2121 after 18 hrs by agar dilution method; in short: as §2
Listeria monocytogenes [8] = assay: Antibacterial activity against Listeria monocytogenes N851 after 18 hrs by agar dilution method; in short: as §2
[9] = system: Staphylococcus saprophyticus; assay: Antibacterial activity against Staphylococcus saprophyticus E260 after 18 hrs by agar dilution method; in short: as §2
Staphylococcus aureus [10] = assay: Antibacterial activity against Staphylococcus aureus ATCC 9144 oxford after 18 hrs by agar dilution method; in short: as §2
[11] = system: Staphylococcus saprophyticus; assay: Antibacterial activity against Staphylococcus saprophyticus CIP 76125 after 18 hrs by agar dilution method; in short: as §2
Listeria monocytogenes [12] = assay: Antibacterial activity against Listeria monocytogenes N783 after 18 hrs by agar dilution method; in short: as §2
Mammaliicoccus sciuri = assay: Antibacterial activity against Staphylococcus sciuri N993 after 18 hrs by agar dilution method; in short: as §2
[13] = system: Staphylococcus epidermidis; assay: Antibacterial activity against Staphylococcus epidermidis CIP 53124 after 18 hrs by agar dilution method; in short: as §2
Staphylococcus aureus [14] = assay: Antibacterial activity against Staphylococcus aureus ATCC 25923 after 18 hrs by agar dilution method; in short: as §2
Enterococcus faecium [15] = assay: Antibacterial activity against Enterococcus faecium CIP 103014 after 18 hrs by agar dilution method; in short: as §2
Bacillus cereus [16] = assay: Antibacterial activity against Bacillus cereus CIP 6624 after 18 hrs by agar dilution method; in short: as §2
Enterococcus gallinarum [17] = assay: Antibacterial activity against Enterococcus gallinarum N489 after 18 hrs by agar dilution method; in short: as §2
Enterococcus hirae = assay: Antibacterial activity against Enterococcus hirae CIP 5855 after 18 hrs by agar dilution method; in short: as §2
Enterococcus gallinarum [18] = assay: Antibacterial activity against Enterococcus gallinarum CIP 105985 after 18 hrs by agar dilution method; in short: as §2
Staphylococcus aureus [19] = assay: Antibacterial activity against Staphylococcus aureus CIP 53154 after 18 hrs by agar dilution method; in short: as §2
Enterococcus faecium [20] = assay: Antibacterial activity against Enterococcus faecium N733 after 18 hrs by agar dilution method; in short: as §2
Enterococcus gallinarum [21] = assay: Antibacterial activity against Enterococcus gallinarum N492 after 18 hrs by agar dilution method; in short: as §2
Bacillus cereus [22] = assay: Antibacterial activity against Bacillus cereus N258 after 18 hrs by agar dilution method; in short: as §2
[23] = system: Staphylococcus intermedius; assay: Antibacterial activity against Staphylococcus intermedius N987 after 18 hrs by agar dilution method; in short: as §2
Enterococcus faecalis [24] = assay: Antibacterial activity against Enterococcus faecalis N518 after 18 hrs by agar dilution method; in short: as §2
[25] = system: Enterococcus casseliflavus; assay: Antibacterial activity against Enterococcus casseliflavus N487 after 18 hrs by agar dilution method; in short: as §2
Enterococcus faecalis [26] = assay: Antibacterial activity against Enterococcus faecalis CIP 103214 after 18 hrs by agar dilution method; in short: as §2
Bacillus cereus [27] = assay: Antibacterial activity against Bacillus cereus N349 after 18 hrs by agar dilution method; in short: as §2
Enterococcus durans = assay: Antibacterial activity against Enterococcus durans CIP 104999 after 18 hrs by agar dilution method; in short: as §2
Staphylococcus aureus [28] = assay: Antibacterial activity against Staphylococcus aureus CIP 5710 after 18 hrs by agar dilution method; in short: as §2
Enterococcus faecalis [29] = assay: Antibacterial activity against Enterococcus faecalis CIP 104676 after 18 hrs by agar dilution method; in short: as §2
Staphylococcus aureus [30] = assay: Antibacterial activity against Staphylococcus aureus CIP 483 after 18 hrs by agar dilution method; in short: as §2
Enterococcus faecium [31] = assay: Antibacterial activity against Enterococcus faecium N490 after 18 hrs by agar dilution method; in short: as §2
Enterococcus avium = assay: Antibacterial activity against Enterococcus avium CIP 104053 after 18 hrs by agar dilution method; in short: as §2
Enterococcus faecalis [32] = assay: Antibacterial activity against Enterococcus faecalis N520 after 18 hrs by agar dilution method; in short: as §2
Enterococcus faecium [33] = assay: Antibacterial activity against Enterococcus faecium CIP 107387 after 18 hrs by agar dilution method; in short: as §2
Staphylococcus aureus [34] = assay: Antibacterial activity against Staphylococcus aureus CIP 7625 after 18 hrs by agar dilution method; in short: as §2
Enterococcus faecium [35] = assay: Antibacterial activity against Enterococcus faecium N823 after 18 hrs by agar dilution method; in short: as §2
Enterococcus faecalis [36] = assay: Antibacterial activity against Enterococcus faecalis N491 after 18 hrs by agar dilution method; in short: as §2
Enterococcus faecium [37] = assay: Antibacterial activity against Enterococcus faecium N507 after 18 hrs by agar dilution method; in short: as §2
Staphylococcus aureus [38] = assay: Antibacterial activity against Staphylococcus aureus CIP 53156 after 18 hrs by agar dilution method; in short: as §2
Streptococcus agalactiae = assay: Antibacterial activity against Streptococcus agalactiae CIP 103227 after 18 hrs by agar dilution method; details: ATCC 13813; in short: as §2
Listeria innocua = assay: Antibacterial activity against Listeria innocua E044 after 18 hrs by agar dilution method; in short: as §2
Listeria monocytogenes [39] = assay: Antibacterial activity against Listeria monocytogenes CIP 103575 after 18 hrs by agar dilution method; in short: as §2
[40] = system: Enterococcus casseliflavus; assay: Antibacterial activity against Enterococcus casseliflavus CIP 103018 after 18 hrs by agar dilution method; in short: as §2
Listeria monocytogenes [41] = assay: Antibacterial activity against Listeria monocytogenes N836 after 18 hrs by agar dilution method; in short: as §2
[42] = system: Staphylococcus lugdunensis; assay: Antibacterial activity against Staphylococcus lugdunensis ATCC 43809 after 18 hrs by agar dilution method; in short: as §2

## C=C1C[C@@H](O)[C@H]2C(C)(C)CCC[C@]2(C)[C@H]1C[C@H](O)C1=CC(=O)OC1O (stereo not given in full)
MRC5 [1]
  inhibition of growth at 10 µM: 0%
HCT-116 [2]
  inhibition of growth at 1 µM: 0%
HCT-116 [3]
  inhibition of growth at 10 µM: 66%
MRC5 [4]
  inhibition of growth at 1 µM: 0%

## GENTAMICIN
Corynebacterium striatum
  MIC: > 278 µM
[5]
  MIC: < 140 nM
Bacillus cereus [6]
  MIC: 1000 nM
Bacillus spizizenii
  MIC: 300 nM
Staphylococcus aureus [7]
  MIC: > 278 µM
Listeria monocytogenes [8]
  MIC: 1000 nM
[9]
  MIC: < 140 nM
Staphylococcus aureus [10]
  MIC: 500 nM
[11]
  MIC: 300 nM
Listeria monocytogenes [12]
  MIC: 1000 nM
Mammaliicoccus sciuri
  MIC: < 140 nM
[13]
  MIC: 500 nM
Staphylococcus aureus [14]
  MIC: 1000 nM
Enterococcus faecium [15]
  MIC: 17 µM
Bacillus cereus [16]
  MIC: 1000 nM
Enterococcus gallinarum [17]
  MIC: 4 µM
Enterococcus hirae
  MIC: 35 µM
Enterococcus gallinarum [18]
  MIC: 17 µM
Staphylococcus aureus [19]
  MIC: 4 µM
Enterococcus faecium [20]
  MIC: > 278 µM
Enterococcus gallinarum [21]
  MIC: 17 µM
Bacillus cereus [22]
  MIC: 2000 nM
[23]
  MIC: 139 µM
Enterococcus faecalis [24]
  MIC: 70 µM
[25]
  MIC: 9 µM
Enterococcus faecalis [26]
  MIC: 35 µM
Bacillus cereus [27]
  MIC: 2000 nM
Enterococcus durans
  MIC: 17 µM
Staphylococcus aureus [28]
  MIC: 1000 nM
Enterococcus faecalis [29]
  MIC: > 278 µM
Staphylococcus aureus [30]
  MIC: 1000 nM
Enterococcus faecium [31]
  MIC: > 278 µM
Enterococcus avium
  MIC: 2000 nM
Enterococcus faecalis [32]
  MIC: > 278 µM
Enterococcus faecium [33]
  MIC: > 278 µM
Staphylococcus aureus [34]
  MIC: 1000 nM
Enterococcus faecium [35]
  MIC: > 278 µM
Enterococcus faecalis [36]
  MIC: > 278 µM
Enterococcus faecium [37]
  MIC: > 278 µM
Staphylococcus aureus [38]
  MIC: 1000 nM
Streptococcus agalactiae
  MIC: 2000 nM
Listeria innocua
  MIC: 1000 nM
Listeria monocytogenes [39]
  MIC: 1000 nM
[40]
  MIC: 9 µM
Listeria monocytogenes [41]
  MIC: 1000 nM
[42]
  MIC: 500 nM
